Results on four compounds are retold here after ChEMBL document CHEMBL2412955, “Synthesis and antibacterial activities of N-substituted-glycinyl 1H-1,2,3-triazolyl oxazolidinones” (2013).

Converted amounts (≈) assume the structure as drawn. Some results are limits rather than exact numbers.

What all share (format): functional
For test [1], the system named is Staphylococcus aureus. Description: Antibacterial activity against methicillin-resistant Staphylococcus aureus after 18 hrs by NCCLS agar dilution method. An outline of the steps:
(§1)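 Clinical isolates were tested by agar dilution on Mueller-Hinton agar with drug dilutions from 0.12 to 64 µg/ml. Test compounds were dissolved in 80% DMSO in water. Final inoculum was 10^7 CFU/ml, incubated at 35 °C for 18 h. MIC was the lowest concentration inhibiting visible growth.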
(In general: In agar dilution, organisms are placed on agar that contains the substance at set levels.)

The test system of test [2] is Moraxella catarrhalis. Description: Antibacterial activity against Moraxella catarrhalis clinical isolate 255 after 18 hrs by NCCLS agar dilution method. To be noted: clinical isolate 255, 18 h. The method, boiled down: (§2)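 NCCLS agar dilution on Mueller-Hinton agar with 5% sheep blood added to support growth. Drug dilutions 0.12–64 µg/ml. Test agents in 80% DMSO in water, linezolid in 40% water in ethanol. Final inoculum 10^7 CFU/ml, 18 h at 35 °C. MIC read as the lowest concentration with no visible growth.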

The test system of test [3] is Moraxella catarrhalis. Description: Antibacterial activity against Moraxella catarrhalis clinical isolate 1 after 18 hrs by NCCLS agar dilution method. The following applies: clinical isolate 1, 18 h. An outline of the steps:
as §2

For test [4], the system named is Moraxella catarrhalis. The test is described as follows: Antibacterial activity against Moraxella catarrhalis clinical isolate 3447 after 18 hrs by NCCLS agar dilution method. To be noted: clinical isolate 3447, 18 h. An outline of the steps:
as §2

Test [5] relates to Enterococcus. Description: Antibacterial activity against vancomycin-resistant Enterococcus after 18 hrs by NCCLS agar dilution method. The method, boiled down: as §1
The subject of test [6] is Enterococcus. The test is described as follows: Antibacterial activity against vancomycin-susceptible Enterococcus after 18 hrs by NCCLS agar dilution method. An outline of the steps: as §1
Test [7] concerns Staphylococcus. Description: Antibacterial activity against methicillin-resistant coagulase-negative Staphylococcus after 18 hrs by NCCLS agar dilution method. An outline of the steps:
as §1

Test [8] deals with Moraxella catarrhalis. The test is described as follows: Antibacterial activity against Moraxella catarrhalis clinical isolate 36 after 18 hrs by NCCLS agar dilution method. The following applies: clinical isolate 36, 18 h. An outline of the steps:
as §2

For test [9], the system named is Moraxella catarrhalis. The test is described as follows: Antibacterial activity against Moraxella catarrhalis ATCC 8176 after 18 hrs by NCCLS agar dilution method. The following applies: ATCC 8176, 18 h. The method, boiled down: as §2
The subject of a further test is Escherichia coli. The test is described as follows: Antibacterial activity against Escherichia coli ATCC 25922 after 18 hrs by NCCLS agar dilution method. The following applies: ATCC 25922, 18 h. The method, boiled down: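 Agar dilution per NCCLS on Mueller-Hinton agar, drug dilutions 0.12–64 µg/ml. Linezolid dissolved in 40% water in ethanol, vancomycin in water, test agents in 80% DMSO in water. Inoculum 10^7 CFU/ml (final), incubated 35 °C for 18 h. MIC is the lowest concentration preventing visible growth.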

For the next test, the system named is Haemophilus influenzae. The test is described as follows: Antibacterial activity against Haemophilus influenzae ATCC 49247 after 18 hrs by NCCLS agar dilution method. The following applies: ATCC 49247, 18 h. An outline of the steps: as §2
In test [10] the test system is Staphylococcus aureus. Description: Antibacterial activity against Staphylococcus aureus ATCC 25923 after 18 hrs by NCCLS agar dilution method. The following applies: ATCC 25923, 18 h. The method, boiled down: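 Plain Mueller-Hinton agar, agar dilution per NCCLS, concentrations 0.12–64 µg/ml. Test agents in 80% DMSO in water, linezolid in 40% water in ethanol, vancomycin in water. Final inoculum 10^7 CFU/ml, 35 °C for 18 h. MIC = lowest concentration inhibiting visible growth.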

In test [11] the test system is Moraxella catarrhalis. The test is described as follows: Antibacterial activity against Moraxella catarrhalis clinical isolate 112 after 18 hrs by NCCLS agar dilution method. The following applies: clinical isolate 112, 18 h. The method, boiled down:
as §2

The subject of test [12] is Moraxella catarrhalis. The test is described as follows: Antibacterial activity against Moraxella catarrhalis clinical isolate 125 after 18 hrs by NCCLS agar dilution method. The following applies: clinical isolate 125, 18 h. The method, boiled down: as §2
Test [13] relates to Moraxella catarrhalis. The test is described as follows: Antibacterial activity against Moraxella catarrhalis clinical isolate 2824 after 18 hrs by NCCLS agar dilution method. The following applies: clinical isolate 2824, 18 h. An outline of the steps: as §2
Test [14] has as its system Staphylococcus aureus. Description: Antibacterial activity against methicillin-susceptible Staphylococcus aureus after 18 hrs by NCCLS agar dilution method. An outline of the steps: as §1
The subject of test [15] is Staphylococcus. The test is described as follows: Antibacterial activity against methicillin-susceptible coagulase-negative Staphylococcus after 18 hrs by NCCLS agar dilution method. The method, boiled down: as §1
For another test, the system named is Streptococcus pneumoniae. Description: Antibacterial activity against penicillin-resistant Streptococcus pneumoniae after 18 hrs by NCCLS agar dilution method. An outline of the steps: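 Agar dilution was run on Mueller-Hinton agar supplemented with 5% sheep blood, with drug dilutions from 0.12 to 64 µg/ml. Test compounds were dissolved in 80% DMSO in water. Final inoculum was 10^7 CFU/ml, incubated at 35 °C for 18 h. MIC was the lowest concentration preventing visible growth.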

The subject of test [16] is Staphylococcus aureus. The test is described as follows: Antibacterial activity against Staphylococcus aureus ATCC 25923 after 18 hrs by […] in presence of human plasma. The following applies: ATCC 25923, Plasma. The method, boiled down: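 To gauge plasma protein binding and/or plasma instability, MIC was determined in Mueller-Hinton broth containing 50% human plasma. Linezolid served as a reference agent. Ratio compares this MIC with the MIC obtained without plasma.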

The test system of test [17] is Moraxella catarrhalis. The test is described as follows: Antibacterial activity against Moraxella catarrhalis clinical isolate 138 after 18 hrs by NCCLS agar dilution method. The following applies: clinical isolate 138, 18 h. An outline of the steps: as §2

For the compound `Cc1cn(C[C@H]2CN(c3ccc(N4CCN(C(=O)CNC(=O)c5ccccc5)CC4)c(F)c3)C(=O)O2)nn1`, the MIC against Staphylococcus aureus [1] stood at 0.5 µg/mL (≈ 0.959 µM); in the test with Moraxella catarrhalis [2] it was 4 µg/mL (≈ 7.67 µM); against Moraxella catarrhalis [3], 4 µg/mL (≈ 7.67 µM); with Moraxella catarrhalis [4], 4 µg/mL (≈ 7.67 µM); in the test on Enterococcus [5] it was 0.5 µg/mL (≈ 0.959 µM); in the test with Enterococcus [6] it was 0.5 µg/mL (≈ 0.959 µM). In addition, the MIC with Staphylococcus [7] is 0.5 µg/mL (≈ 0.959 µM); in the test with Moraxella catarrhalis [8] it was 4 µg/mL (≈ 7.67 µM); against Moraxella catarrhalis [9] it was 8 µg/mL (≈ 15.3 µM); in the test on Escherichia coli, greater than 64 µg/mL; with Haemophilus influenzae, 32 µg/mL (≈ 61.4 µM); in the test with Staphylococcus aureus [10], 1 µg/mL (≈ 1.92 µM). Besides, the MIC came to 4 µg/mL (≈ 7.67 µM) against Moraxella catarrhalis [11]; 4 µg/mL (≈ 7.67 µM) against Moraxella catarrhalis [12]; 4 µg/mL (≈ 7.67 µM) against Moraxella catarrhalis [13]; 0.5 µg/mL (≈ 0.959 µM) in the test with Staphylococcus aureus [14]; 0.5 µg/mL (≈ 0.959 µM) with Staphylococcus [15]; 2 µg/mL (≈ 3.83 µM) in the test on Streptococcus pneumoniae. The results for the MIC in the test with Staphylococcus aureus [16] and with Moraxella catarrhalis [17] were 16 µg/mL and 4 µg/mL (≈ 7.67 µM), respectively.

For the compound `O=C(NCC(=O)N1CCN(c2ccc(N3C[C@H](Cn4ccnn4)OC3=O)cc2F)CC1)c1cccnc1`, the MIC against Staphylococcus aureus [1] is 1 µg/mL (≈ 1.97 µM); against Moraxella catarrhalis [2], 8 µg/mL (≈ 15.7 µM); in the test on Moraxella catarrhalis [3] it was 8 µg/mL (≈ 15.7 µM); in the test with Moraxella catarrhalis [4], 8 µg/mL (≈ 15.7 µM); with Enterococcus [5], 2 µg/mL (≈ 3.93 µM); in the test on Enterococcus [6] it was 2 µg/mL (≈ 3.93 µM). The MIC is 1 µg/mL (≈ 1.97 µM) against Staphylococcus [7]; 8 µg/mL (≈ 15.7 µM) against Moraxella catarrhalis [8]; 8 µg/mL (≈ 15.7 µM) with Moraxella catarrhalis [9]; greater than 64 µg/mL against Escherichia coli; 8 µg/mL (≈ 15.7 µM) against Haemophilus influenzae; 2 µg/mL (≈ 3.93 µM) in the test with Staphylococcus aureus [10]. The MIC is 8 µg/mL (≈ 15.7 µM) in the test with Moraxella catarrhalis [11]; 8 µg/mL (≈ 15.7 µM) with Moraxella catarrhalis [12]; 8 µg/mL (≈ 15.7 µM) in the test on Moraxella catarrhalis [13]; 1 µg/mL (≈ 1.97 µM) against Staphylococcus aureus [14]; 1 µg/mL (≈ 1.97 µM) in the test with Staphylococcus [15]; 0.25 µg/mL (≈ 0.492 µM) in the test on Streptococcus pneumoniae. For the same compound, the results for the MIC in the test with Staphylococcus aureus [16] and against Moraxella catarrhalis [17] were 8 µg/mL and 8 µg/mL (≈ 15.7 µM), respectively.

As to `O=C(NCC(=O)N1CCN(c2ccc(N3C[C@H](Cn4ccnn4)OC3=O)cc2F)CC1)c1cccs1`, the MIC against Staphylococcus aureus [1] was determined as 0.5 µg/mL (≈ 0.974 µM); against Moraxella catarrhalis [2], 8 µg/mL (≈ 15.6 µM); against Moraxella catarrhalis [3], 8 µg/mL (≈ 15.6 µM); against Moraxella catarrhalis [4], 8 µg/mL (≈ 15.6 µM); against Enterococcus [5], 1 µg/mL (≈ 1.95 µM); in the test with Enterococcus [6], 1 µg/mL (≈ 1.95 µM). For the same compound, the MIC with Staphylococcus [7] was 0.5 µg/mL (≈ 0.974 µM); in the test with Moraxella catarrhalis [8] it was 8 µg/mL (≈ 15.6 µM); in the test on Moraxella catarrhalis [9], 8 µg/mL (≈ 15.6 µM); in the test with Escherichia coli it was greater than 64 µg/mL; with Haemophilus influenzae, 16 µg/mL (≈ 31.2 µM); against Staphylococcus aureus [10], 1 µg/mL (≈ 1.95 µM). Further, the MIC in the test with Moraxella catarrhalis [11] turned out to be 8 µg/mL (≈ 15.6 µM); against Moraxella catarrhalis [12] it was 8 µg/mL (≈ 15.6 µM); against Moraxella catarrhalis [13], 8 µg/mL (≈ 15.6 µM); with Staphylococcus aureus [14] it was 0.5 µg/mL (≈ 0.974 µM); in the test on Staphylococcus [15] it was 0.5 µg/mL (≈ 0.974 µM); against Streptococcus pneumoniae, 0.5 µg/mL (≈ 0.974 µM). Besides, the MIC in the test on Staphylococcus aureus [16] is 8 µg/mL; with Moraxella catarrhalis [17], 8 µg/mL (≈ 15.6 µM).

For the compound `Cc1cn(C[C@H]2CN(c3ccc(N4CCN(C(=O)CNC(=O)c5cccs5)CC4)c(F)c3)C(=O)O2)nn1`, the MIC was 1 µg/mL (≈ 1.9 µM) against Staphylococcus aureus [1]; 8 µg/mL (≈ 15.2 µM) in the test on Moraxella catarrhalis [2]; no less than 8 µg/mL against Moraxella catarrhalis [3]; no less than 8 µg/mL in the test on Moraxella catarrhalis [4]; 1 µg/mL (≈ 1.9 µM) in the test with Enterococcus [5]; 1 µg/mL (≈ 1.9 µM) with Enterococcus [6]. The MIC in the test on Staphylococcus [7] was 1 µg/mL (≈ 1.9 µM); with Moraxella catarrhalis [8], 8 µg/mL (≈ 15.2 µM); in the test with Moraxella catarrhalis [9] it was 8 µg/mL (≈ 15.2 µM); against Escherichia coli, greater than 64 µg/mL; against Haemophilus influenzae, 16 µg/mL (≈ 30.3 µM); with Staphylococcus aureus [10], 2 µg/mL (≈ 3.79 µM). In addition, the MIC in the test on Moraxella catarrhalis [11] turned out to be 8 µg/mL (≈ 15.2 µM); against Moraxella catarrhalis [12], 8 µg/mL (≈ 15.2 µM); with Moraxella catarrhalis [13], 8 µg/mL (≈ 15.2 µM); against Staphylococcus aureus [14], 1 µg/mL (≈ 1.9 µM); in the test with Staphylococcus [15], 1 µg/mL (≈ 1.9 µM); in the test on Streptococcus pneumoniae it was 0.5 µg/mL (≈ 0.948 µM). For the same compound, the MIC in the test with Staphylococcus aureus [16] was 8 µg/mL; in the test with Moraxella catarrhalis [17], 8 µg/mL (≈ 15.2 µM).
